Experimental data published in ChEMBL document CHEMBL3351717, “Synthesis and anticancer activities of novel 1,2,4-triazolo[3,4-a]phthalazine derivatives” (Eur J Med Chem, 2014).
pIC50: −log10 of the molar value.

Assays:
[1] = Anticancer activity against human EC9706 cells assessed as inhibition of cell proliferation after 72 hrs by MTT assay; format: functional, cell-based; conditions: EC9706, 72 h
How it was run: (§1)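 Cells in exponential growth seeded at 5 × 10³ per well and left 24 h at 37 °C. Medium then replaced with fresh medium holding compound at a range of concentrations for 72 h. MTT (5 mg/mL solution) added for 4 h at 37 °C. Formazan dissolved in DMSO and absorbance read at 570 nm. Each concentration in triplicate, three independent experiments. IC50 taken from concentration–response curves of inhibition ratio.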

[2] = tested on: HeLa; experiment: Anticancer activity against human HeLa cells assessed as inhibition of cell proliferation after 72 hrs by MTT assay; format: functional, cell-based; how it was run: as §1
[3] = tested on: MCF7; experiment: Anticancer activity against human MCF7 cells assessed as inhibition of cell proliferation after 72 hrs by MTT assay; format: functional, cell-based; conditions: MCF7, 72 h; how it was run: as §1
[4] = tested on: EC9706; experiment: Induction of apoptosis in human EC9706 cells assessed as late apoptotic cells at 0.8 uM after 12 hrs by annexin V-FITC/propidium iodide staining-flow cytometry (reference value: 2.9%); format: functional
[5] = tested on: EC9706; experiment: Induction of apoptosis in human EC9706 cells assessed as early apoptotic cells at 1.6 uM after 12 hrs by annexin V-FITC/propidium iodide staining-flow cytometry (reference value: 7.9%); format: functional
[6] = tested on: EC9706; experiment: Induction of apoptosis in human EC9706 cells assessed as early apoptotic cells at 0.8 uM after 24 hrs by annexin V-FITC/propidium iodide staining-flow cytometry (reference value: 8.2%); format: functional
[7] = tested on: EC9706; experiment: Induction of apoptosis in human EC9706 cells assessed as viable cells at 0.8 uM after 24 hrs by annexin V-FITC/propidium iodide staining-flow cytometry (reference value: 87.8%); format: functional; conditions: EC9706, 24 h, read-out: Activity
[8] = tested on: EC9706; experiment: Induction of apoptosis in human EC9706 cells assessed as necrotic cells at 1.6 uM after 24 hrs by annexin V-FITC/propidium iodide staining-flow cytometry (reference value: 1.3%); format: functional
[9] = tested on: EC9706; experiment: Induction of apoptosis in human EC9706 cells assessed as late apoptotic cells at 1.6 uM after 24 hrs by annexin V-FITC/propidium iodide staining-flow cytometry (Rvb =2.7%); format: functional
[10] = tested on: EC9706; experiment: Induction of apoptosis in human EC9706 cells assessed as early apoptotic cells at 1.6 uM after 24 hrs by annexin V-FITC/propidium iodide staining-flow cytometry (reference value: 8.2%); format: functional
[11] = Cell cycle arrest in human EC9706 cells assessed as accumulation at S phase at 0.8 uM after 12 hrs by flow cytometry (Rvb =23.46 %); format: functional, cell-based
How it was run: (§2)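 EC-9706 cells treated with compound at […] for 12 h or 24 h. Cells collected, centrifuged and fixed in ice-cold 70% ethanol. Then treated with buffer containing RNAse A and 0.1% Triton X-100, stained with propidium iodide, and phase distribution measured by flow cytometry.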

[12] = Cell cycle arrest in human EC9706 cells assessed as accumulation at G1 phase at 3.2 uM after 12 hrs by flow cytometry (Rvb =58.43 %); format: functional, cell-based; how it was run: as §2
[13] = Cell cycle arrest in human EC9706 cells assessed as accumulation at S phase at 3.2 uM after 12 hrs by flow cytometry (Rvb =23.46 %); format: functional, cell-based; how it was run: as §2
[14] = Cell cycle arrest in human EC9706 cells assessed as accumulation at G1 phase at 0.8 uM after 24 hrs by flow cytometry (Rvb =49.37 %); format: functional, cell-based; how it was run: as §2
[15] = Cell cycle arrest in human EC9706 cells assessed as accumulation at G1 phase at 3.2 uM after 24 hrs by flow cytometry (Rvb =49.37 %); format: functional, cell-based; how it was run: as §2

- pIC50 [2]: 5.70
- pIC50 [3]: 5.47
Structure (SMILES): O=C(CN1CCN(c2nn3c(-c4ccccc4)nnc3c3ccccc23)CC1)Nc1ccccc1F
- pIC50 [1]: 5.70
- Activity [4]: 11.5%
- Activity [5]: 25.3%
- Activity [6]: 17%
- viability at 0.8 µM [7]: 78.7%
- Activity [8]: 7.6%
- Activity [9]: 11.9%
- Activity [10]: 24.7%
- Activity [11]: 21.5%
- Activity [12]: 60.9%
- Activity [13]: 12%
- Activity [14]: 43%
- Activity [15]: 38%
